≈ marks a conversion by molar mass, not a printed value.
Columns and labels:
[1] = tested on: Staphylococcus aureus; test: Antibacterial activity against Staphylococcus aureus IFO 3060 assessed as growth inhibition at 200 ug/disc after 24 hrs by agar disc-diffusion method; type: functional; conditions: IFO 3060, 24 h, read-out: DIZ
[2] = tested on: Micrococcus luteus; test: Antibacterial activity against Micrococcus luteus IFO 3232 after 24 hrs by two fold dilution method; type: functional
[3] = tested on: Candida albicans; test: Antifungal activity against Candida albicans IFO 0583 assessed as growth inhibition at 200 ug/disc after 48 hrs by agar disc-diffusion method; type: functional; conditions: IFO 0583, 48 h, read-out: DIZ
[4] = tested on: Bacillus subtilis; test: Antibacterial activity against Bacillus subtilis IFO 3007 assessed as growth inhibition at 200 ug/disc after 24 hrs by agar disc-diffusion method; type: functional; conditions: IFO 3007, 24 h, read-out: DIZ
[5] = tested on: Escherichia coli; test: Antibacterial activity against Escherichia coli IFO 3301 assessed as growth inhibition at 200 ug/disc after 24 hrs by agar disc-diffusion method; type: functional; conditions: IFO 3301, 24 h, read-out: DIZ
[6] = tested on: Pseudomonas aeruginosa; test: Antibacterial activity against Pseudomonas aeruginosa IFO 3448 assessed as growth inhibition at 200 ug/disc after 24 hrs by agar disc-diffusion method; type: functional; conditions: IFO 3448, 24 h, read-out: DIZ
[7] = tested on: Staphylococcus aureus; test: Antibacterial activity against Staphylococcus aureus IFO 3060 after 24 hrs by two fold dilution method; type: functional
[8] = tested on: Bacillus subtilis; test: Antibacterial activity against Bacillus subtilis IFO 3007 after 24 hrs by two fold dilution method; type: functional
[9] = tested on: Micrococcus luteus; test: Antibacterial activity against Micrococcus luteus IFO 3232 assessed as growth inhibition at 200 ug/disc after 24 hrs by agar disc-diffusion method; type: functional; conditions: IFO 3232, 24 h, read-out: DIZ
[10] = tested on: Escherichia coli; test: microbe, parasite or virus in culture; conditions: IFO 3301, 24 h
[11] = tested on: Staphylococcus aureus; test: Antibacterial activity against Staphylococcus aureus IFO 3060 assessed as growth inhibition at 100 ug/disc after 24 hrs by agar disc-diffusion method; type: functional
Outline: (§1)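 Agar disc-diffusion on Mueller-Hinton agar. Sterile 8 mm filter-paper discs carrying 100 µg of agent were laid on the seeded agar. Plates were incubated at 37 °C, and growth-inhibition zone diameters were read after 24 h for bacteria.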

[12] = tested on: Bacillus subtilis; test: Antibacterial activity against Bacillus subtilis IFO 3007 assessed as growth inhibition at 100 ug/disc after 24 hrs by agar disc-diffusion method; type: functional; outline: as §1
[13] = tested on: Escherichia coli; conditions: IFO 3301, 100 ug/disc
[14] = tested on: Micrococcus luteus; test: Antibacterial activity against Micrococcus luteus IFO 3232 assessed as growth inhibition at 100 ug/disc after 24 hrs by agar disc-diffusion method; type: functional; outline: as §1
[15] = tested on: Pseudomonas aeruginosa; test: Antibacterial activity against Pseudomonas aeruginosa IFO 3448 assessed as growth inhibition at 100 ug/disc after 24 hrs by agar disc-diffusion method; type: functional; outline: as §1
[16] = tested on: Pseudomonas aeruginosa; test: Antibacterial activity against Pseudomonas aeruginosa IFO 3448 after 24 hrs by two fold dilution method; type: functional
[17] = tested on: Escherichia coli; test: microbe, parasite or virus in culture; conditions: IFO 3301, 24 h, read-out: DIZ
[18] = tested on: Candida albicans; test: Antifungal activity against Candida albicans IFO 0583 assessed as growth inhibition at 100 ug/disc after 48 hrs by agar disc-diffusion method; type: functional; conditions: IFO 0583, 48 h, read-out: DIZ
[19] = tested on: Candida albicans; test: Antifungal activity against Candida albicans IFO 0583 after 24 hrs by two fold dilution method; type: functional; conditions: IFO 0583, 24 h

Oc1ccccc1/C=N/n1c(C23CC4CC(CC(C4)C2)C3)nn(CN2CCN(c3ccccc3)CC2)c1=S
zone of inhibition at 200 µg/disc [1]: 22 mm
MIC ([2]; IFO 3232, 24 h): 16 µg/mL (≈ 30.3 µM)
zone of inhibition at 200 µg/disc [3]: < 10 mm
zone of inhibition at 200 µg/disc [4]: 25 mm
zone of inhibition at 200 µg/disc [5]: 14 mm
zone of inhibition at 200 µg/disc [6]: 12 mm
MIC ([7]; IFO 3060, 24 h): 8 µg/mL (≈ 15.1 µM)
MIC ([8]; IFO 3007, 24 h): 4 µg/mL (≈ 7.57 µM)
zone of inhibition at 200 µg/disc [9]: 18 mm

COc1ccccc1N1CCN(Cn2nc(C34CC5CC(CC(C5)C3)C4)n(/N=C/c3ccccc3O)c2=S)CC1
zone of inhibition at 200 µg/disc [1]: 28 mm
MIC ([2]; IFO 3232, 24 h): 2 µg/mL (≈ 3.58 µM)
zone of inhibition at 200 µg/disc [3]: < 10 mm
zone of inhibition at 200 µg/disc [4]: 33 mm
zone of inhibition at 200 µg/disc [5]: 18 mm
MIC [10]: 8 µg/mL (≈ 14.3 µM)
zone of inhibition at 200 µg/disc [6]: 12 mm
MIC ([7]; IFO 3060, 24 h): 0.5 µg/mL (≈ 0.895 µM)
MIC ([8]; IFO 3007, 24 h): 0.5 µg/mL (≈ 0.895 µM)
zone of inhibition at 200 µg/disc [9]: 25 mm

FC(F)(F)c1ccc(NCn2nc(C34CC5CC(CC(C5)C3)C4)n(-c3ccc(Cl)cc3)c2=S)cc1
zone of inhibition at 200 µg/disc [1]: 16 mm
MIC ([2]; IFO 3232, 24 h): 16 µg/mL (≈ 30.8 µM)
zone of inhibition at 200 µg/disc [3]: < 10 mm
zone of inhibition at 200 µg/disc [4]: 22 mm
zone of inhibition at 200 µg/disc [5]: 14 mm
zone of inhibition at 200 µg/disc [6]: 11 mm
MIC ([8]; IFO 3007, 24 h): 8 µg/mL (≈ 15.4 µM)
zone of inhibition at 200 µg/disc [9]: 18 mm

CCN1CCN(Cn2nc(C34CC5CC(CC(C5)C3)C4)n(/N=C/c3ccccc3O)c2=S)CC1
zone of inhibition at 200 µg/disc [1]: 26 mm
MIC ([2]; IFO 3232, 24 h): 2 µg/mL (≈ 4.16 µM)
zone of inhibition at 200 µg/disc [3]: < 10 mm
zone of inhibition at 200 µg/disc [4]: 30 mm
zone of inhibition at 200 µg/disc [5]: 16 mm
zone of inhibition at 200 µg/disc [6]: 11 mm
MIC ([7]; IFO 3060, 24 h): 1 µg/mL (≈ 2.08 µM)
MIC ([8]; IFO 3007, 24 h): 0.5 µg/mL (≈ 1.04 µM)
zone of inhibition at 200 µg/disc [9]: 24 mm

COc1ccccc1N1CCN(Cn2nc(C34CC5CC(CC(C5)C3)C4)n(C)c2=S)CC1
zone of inhibition at 200 µg/disc [1]: 22 mm
MIC ([2]; IFO 3232, 24 h): 16 µg/mL (≈ 35.3 µM)
zone of inhibition at 200 µg/disc [3]: < 10 mm
zone of inhibition at 200 µg/disc [4]: 20 mm
zone of inhibition at 200 µg/disc [5]: 11 mm
zone of inhibition at 200 µg/disc [6]: < 10 mm
MIC ([7]; IFO 3060, 24 h): 4 µg/mL (≈ 8.82 µM)
MIC ([8]; IFO 3007, 24 h): 4 µg/mL (≈ 8.82 µM)
zone of inhibition at 200 µg/disc [9]: 19 mm

Oc1ccc(/C=N/n2c(C34CC5CC(CC(C5)C3)C4)nn(CN3CCN(c4ccccc4)CC3)c2=S)cc1
zone of inhibition at 200 µg/disc [1]: 22 mm
MIC ([2]; IFO 3232, 24 h): 16 µg/mL (≈ 30.3 µM)
zone of inhibition at 200 µg/disc [3]: < 10 mm
zone of inhibition at 200 µg/disc [4]: 22 mm
zone of inhibition at 200 µg/disc [5]: 16 mm
zone of inhibition at 200 µg/disc [6]: < 10 mm
MIC ([7]; IFO 3060, 24 h): 4 µg/mL (≈ 7.57 µM)
MIC ([8]; IFO 3007, 24 h): 4 µg/mL (≈ 7.57 µM)
zone of inhibition at 200 µg/disc [9]: 19 mm

GENTAMICIN
MIC [2]: 2 µg/mL
inhibition zone (IZ) [11]: 26 mm
inhibition zone (IZ) [12]: 25 mm
MIC [7]: 2 µg/mL
IZ [13]: 20 mm
inhibition zone (IZ) [14]: 18 mm
inhibition zone (IZ) [15]: 19 mm
MIC [8]: 2 µg/mL
MIC [16]: 1 µg/mL

CCN1CCN(Cn2nc(C34CC5CC(CC(C5)C3)C4)n(/N=C/c3ccc(O)cc3)c2=S)CC1
zone of inhibition at 200 µg/disc [1]: 30 mm
MIC ([2]; IFO 3232, 24 h): 2 µg/mL (≈ 4.16 µM)
zone of inhibition at 200 µg/disc [3]: < 10 mm
zone of inhibition at 200 µg/disc [4]: 29 mm
zone of inhibition at 200 µg/disc [5]: 17 mm
zone of inhibition at 200 µg/disc [6]: 13 mm
MIC ([7]; IFO 3060, 24 h): 1 µg/mL (≈ 2.08 µM)
MIC ([8]; IFO 3007, 24 h): 1 µg/mL (≈ 2.08 µM)
zone of inhibition at 200 µg/disc [9]: 25 mm

CC1(C)S[C@@H]2[C@H](NC(=O)[C@H](N)c3ccccc3)C(=O)N2[C@H]1C(=O)O [AMPICILLIN]
MIC ([2]; IFO 3232, 24 h): 2 µg/mL (≈ 5.72 µM)
zone of inhibition at 100 µg/disc ([11]; IFO 3060, 24 h, read-out: DIZ): 23 mm
zone of inhibition at 100 µg/disc ([12]; IFO 3007, 24 h, read-out: DIZ): 21 mm
MIC ([7]; IFO 3060, 24 h): 2 µg/mL (≈ 5.72 µM)
zone of inhibition at 100 µg/disc ([14]; IFO 3232, 24 h, read-out: DIZ): 19 mm
zone of inhibition at 100 µg/disc ([15]; IFO 3448, 24 h, read-out: DIZ): 16 mm
MIC ([8]; IFO 3007, 24 h): 0.5 µg/mL (≈ 1.43 µM)
MIC ([16]; IFO 3448, 24 h): 2 µg/mL (≈ 5.72 µM)
zone of inhibition at 100 µg/disc [17]: 17 mm

Cn1c(C23CC4CC(CC(C4)C2)C3)nn(CN2CCN(c3cccc(C(F)(F)F)c3)CC2)c1=S
zone of inhibition at 200 µg/disc [1]: 30 mm
MIC ([2]; IFO 3232, 24 h): 4 µg/mL (≈ 8.14 µM)
zone of inhibition at 200 µg/disc [3]: < 10 mm
zone of inhibition at 200 µg/disc [4]: 33 mm
zone of inhibition at 200 µg/disc [5]: 19 mm
MIC [10]: 16 µg/mL (≈ 32.5 µM)
zone of inhibition at 200 µg/disc [6]: 21 mm
MIC ([7]; IFO 3060, 24 h): 0.5 µg/mL (≈ 1.02 µM)
MIC ([8]; IFO 3007, 24 h): 0.5 µg/mL (≈ 1.02 µM)
zone of inhibition at 200 µg/disc [9]: 28 mm
MIC ([16]; IFO 3448, 24 h): 8 µg/mL (≈ 16.3 µM)

Clc1ccccc1C(c1ccccc1)(c1ccccc1)n1ccnc1 [CLOTRIMAZOLE]
zone of inhibition at 100 µg/disc [18]: 21 mm
MIC [19]: 2 µg/mL (≈ 5.8 µM)

COc1ccccc1N1CCN(Cn2nc(C34CC5CC(CC(C5)C3)C4)n(/N=C/c3ccc(O)cc3)c2=S)CC1
zone of inhibition at 200 µg/disc [1]: 30 mm
MIC ([2]; IFO 3232, 24 h): 16 µg/mL (≈ 28.6 µM)
zone of inhibition at 200 µg/disc [3]: < 10 mm
zone of inhibition at 200 µg/disc [4]: 29 mm
zone of inhibition at 200 µg/disc [5]: 16 mm
zone of inhibition at 200 µg/disc [6]: 14 mm
MIC ([7]; IFO 3060, 24 h): 1 µg/mL (≈ 1.79 µM)
MIC ([8]; IFO 3007, 24 h): 1 µg/mL (≈ 1.79 µM)
zone of inhibition at 200 µg/disc [9]: 18 mm

Reference: ChEMBL document CHEMBL2424616, “Synthesis and antimicrobial activity of novel 5-(1-adamantyl)-2-aminomethyl-4-substituted-1,2,4-triazoline-3-thiones” (2013)
